Test [1] is described as follows: reducers of endogenous Her2 protein level, primary screen, SKBR3 breast tumor cells, AlphaScreen, ATP viability (AID 461;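 active = Her2 level under about 52% in both replicate screens, with viability over 70% of control, limit read from the data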;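 for Her2 level: lower value means less Her2 protein in the cells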;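 for viability: percent of carrier control wells set as 100% viability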). Conditions: 18-24 h, measured here: SKBR3 viability, ATP luminescence, at 10 µM. Background: Alpha assays give light when donor and acceptor beads are brought close together.
The target of test [2] is Receptor tyrosine-protein kinase erbB-2 (Homo sapiens) (UniProt P04626). Described as above. Conditions: 18-24 h, at 10 µM, stronger effect = lower value.
A short description of test [3]: SK-BR-3 cell growth inhibitors, pilot screen, 24 h, human (AID 572;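 active = viability at or below 10% of carrier control in both of two separate runs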;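 note: compound exposure lasted between 18 and 24 h rather than exactly 24 h; 100% = carrier-treated control wells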). Conditions: SK-BR-3 viability, CellTiter-Glo luminescence, at 10 µM, stronger effect = lower value. A general note: Cellular ATP, detected with luciferase, serves as a proxy for viable cell number.
A short description of test [4]: HUVEC growth inhibition – cell-based, human, primary screen (AID 575;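 active = viability at or below 30% in both replicate assays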;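 note: 100% = median of untreated cell wells with 0.1% DMSO on each plate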). Conditions: HUVEC proliferation, CellTiter-Glo luminescence, 72 h; at 10 µM; stronger effect = lower value. The gist of the method:
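Assay system: Primary human umbilical vein endothelial cells | Quantity: 1250 cells per well | Medium: Supplemented EBM, 2% fetal bovine serum | Detection: CellTiter-Glo luminescence measuring cellular ATP | Read-out: % viability vs DMSO wells | Plate: Collagen-coated 384-well format | Times: 72 h exposure, 37 °C, 5% CO2, 30 min RT equilibration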

A short description of test [5]: growth inhibitors of H69AR lung tumor, primary screen, human, duplicate replicates (AID 580;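 active = viability at or under a set limit in both replicates, limit being median viability minus 3 SD, cut at about 48% in these data, passing the limit was not always enough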;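 note: 100% = mean luminescence of untreated wells and 0% = no signal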). Conditions: H69AR lung tumor cells viability, ATP luminescence, 72 h; at 10 µM; stronger effect = lower value.
Test [6] can be described thus: reversal of MRP1-mediated doxorubicin resistance, pilot screen, H69AR cells, doxorubicin co-treatment (AID 601;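 active = viability loss from added drug above about 55%, and viability with drug at most 40%, in both replicates, limit read from the data, passing the limit was not always enough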). Conditions: CellTiter-Glo, 72 h, at 10 µM; for differential viability (reversal): stronger effect = higher value.
Test [7] can be described thus: 384-well plate pilot, post-Golgi transport modulator project, inhibition of yeast transport mutant growth (AID 636; in the data active = inhibition above about 31%). Conditions: absorbance 615 nm, about 18 h, stronger effect = higher value.
Test [8] can be described thus: growth suppression of yeast trafficking mutant, preliminary HTS, modulators of trafficking downstream of Golgi apparatus project, 1536-format plate, OD 615 nm (AID 637). Conditions: yeast transport mutant growth, absorbance 615 nm, 18 h; stronger effect = higher value.
[9] abbreviates: H69AR cells + 2 uM doxorubicin, measured here: viability with 2 uM doxorubicin, stronger effect = lower value.
Where [10] appears, read: H69AR cells, compound alone cytotoxicity.

The source made the active and inactive calls. Cut-off read from the data, not from the text of the source, unless noted: active = inhibition above about 30%; inactive = the rest.

Chain of Receptor tyrosine-protein kinase erbB-2 (Homo sapiens) (P04626 whole entry, looked up): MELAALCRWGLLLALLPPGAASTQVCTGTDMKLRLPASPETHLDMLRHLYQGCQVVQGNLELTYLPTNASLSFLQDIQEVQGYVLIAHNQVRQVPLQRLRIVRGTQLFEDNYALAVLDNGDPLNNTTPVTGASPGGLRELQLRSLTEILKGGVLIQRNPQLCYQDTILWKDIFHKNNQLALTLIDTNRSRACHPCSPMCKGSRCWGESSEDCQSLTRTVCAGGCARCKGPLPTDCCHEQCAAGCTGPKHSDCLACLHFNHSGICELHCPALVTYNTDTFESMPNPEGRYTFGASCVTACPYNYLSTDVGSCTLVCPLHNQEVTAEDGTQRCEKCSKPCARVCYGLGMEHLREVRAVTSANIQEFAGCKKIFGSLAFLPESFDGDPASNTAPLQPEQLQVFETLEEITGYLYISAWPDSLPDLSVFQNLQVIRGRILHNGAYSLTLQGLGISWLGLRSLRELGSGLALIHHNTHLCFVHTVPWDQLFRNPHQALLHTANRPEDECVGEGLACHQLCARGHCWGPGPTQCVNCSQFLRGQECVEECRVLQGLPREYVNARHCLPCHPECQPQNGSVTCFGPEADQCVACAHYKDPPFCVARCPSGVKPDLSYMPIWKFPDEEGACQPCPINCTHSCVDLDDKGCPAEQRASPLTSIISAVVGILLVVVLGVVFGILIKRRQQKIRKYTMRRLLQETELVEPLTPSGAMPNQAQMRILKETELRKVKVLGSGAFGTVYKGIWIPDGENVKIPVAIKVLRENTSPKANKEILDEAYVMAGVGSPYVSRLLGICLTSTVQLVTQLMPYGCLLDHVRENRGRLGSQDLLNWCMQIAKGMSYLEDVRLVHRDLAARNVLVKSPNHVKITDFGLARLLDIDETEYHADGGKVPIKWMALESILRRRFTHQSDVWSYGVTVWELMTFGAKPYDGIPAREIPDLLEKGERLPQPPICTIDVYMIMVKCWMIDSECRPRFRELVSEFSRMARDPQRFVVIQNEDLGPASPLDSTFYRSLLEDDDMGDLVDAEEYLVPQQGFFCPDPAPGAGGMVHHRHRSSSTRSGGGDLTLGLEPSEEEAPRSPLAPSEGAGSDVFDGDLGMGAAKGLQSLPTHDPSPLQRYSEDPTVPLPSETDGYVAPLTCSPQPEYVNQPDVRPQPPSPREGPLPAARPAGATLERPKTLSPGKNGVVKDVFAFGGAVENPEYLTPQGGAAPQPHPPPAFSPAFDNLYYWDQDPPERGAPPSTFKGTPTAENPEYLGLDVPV

The viability is a read-out of living cells in per cent, often relative to untreated cells. A word on the inhibition: it is the change of the read-out against control, counted positive when it falls. Regarding `c1cc2c(cc1C1=Nn3c(nnc3C3CCCCC3)SC1)OCO2`, the viability in test [1] was 133%; in test [3], 133% (inactive); in test [4], 64.8% (inactive); in test [5], 9.93% (active); in test [6] (setting [9]), 77.3%; in test [6] (setting [10]), 9.93%. The Her2 level in test [2] was 108% (inactive). In addition, the differential viability (reversal) in test [6] (H69AR cells + 2 uM doxorubicin) is -67.4% (inactive). Also, the inhibition in test [7] was -1.84% (inactive); in test [8] it was 3.06% (inactive).
In the case of `COc1ccc(CCNC(=O)c2cc(C(C)C)on2)cc1OC`, the viability in test [1] was 95.5%; in test [3], 95.5% (inactive); in test [4], 96.6% (inactive); in test [5], 93.2% (inactive); in test [6] (setting [9]), 83.6%; in test [6] (setting [10]), 93.2%. In test [2], the Her2 level was 101% (inactive). The differential viability (reversal) in test [6] (H69AR cells + 2 uM doxorubicin) was 9.6% (inactive). In addition, the inhibition in test [7] is 0.51% (inactive); in test [8] it was -0.67% (inactive).
Regarding `COC(=O)c1cn(-c2ccccc2)nc1C(=O)OC`, the viability in test [1] was 93.5%; in test [3], 93.5% (inactive); in test [4], 91% (inactive); in test [5] it was 97.8% (inactive); in test [6] (setting [9]) it was 86.9%; in test [6] (setting [10]), 97.8%. Besides, the Her2 level in test [2] was 89.5% (inactive). In test [6] (H69AR cells + 2 uM doxorubicin), the differential viability (reversal) was 10.9% (inactive). Also, the figures for the inhibition in test [7] and in test [8] were -4.8% (inactive) and -1.97% (inactive), respectively.
In the case of `CCOc1cc2[nH]c(=S)n(CC3CCCO3)c(=O)c2cc1OCC` (stereo not given), the viability in test [1] was 105%; in test [3], 105% (inactive); in test [4], 88.3% (inactive); in test [5], 87.8% (inactive); in test [6] (setting [9]), 80.7%; in test [6] (setting [10]) it was 87.8%. In addition, the Her2 level in test [2] was 103% (inactive). In addition, the differential viability (reversal) in test [6] (H69AR cells + 2 uM doxorubicin) is 7.12% (inactive). Besides, the inhibition is -4.46% (inactive) in test [7] and -3.77% (inactive) in test [8].
In the case of `O=C(NC1CCCCC1)C(c1ccco1)N(Cc1cccnc1)C(=O)C1COc2ccccc2O1` (stereo not given), the viability in test [1] is 100%; in test [3], 100% (inactive); in test [4], 91.4% (inactive); in test [5] it was 81.1% (inactive); in test [6] (setting [9]), 88.1%; in test [6] (setting [10]), 81.1%. In addition, in test [2], the Her2 level is 84.5% (inactive). Further, the differential viability (reversal) in test [6] (H69AR cells + 2 uM doxorubicin) was -7.03% (inactive). In addition, the inhibition in test [7] is -2.24% (inactive); in test [8] it was 2.13% (inactive).
In the case of `COc1ccccc1N1CCN(C/C(O)=C(\C#N)c2nc(-c3ccccc3)cs2)CC1`, the viability in test [1] was 94%; in test [3], 94% (inactive); in test [4], 84.1% (inactive); in test [5], 90.8% (inactive); in test [6] (setting [9]), 97.2%; in test [6] (setting [10]) it was 90.8%. Moreover, the Her2 level in test [2] is 108% (inactive). The differential viability (reversal) in test [6] (H69AR cells + 2 uM doxorubicin) is -6.43% (inactive). Moreover, the results for the inhibition in test [7] and in test [8] were 0.55% (inactive) and 12.5% (inactive), respectively.
On to `Cc1ccccc1N1CC(c2nc3ccccc3[nH]2)CC1=O` (stereo not given), for which the viability is 102% in test [1]; 102% (inactive) in test [3]; 87.7% (inactive) in test [4]; 96.1% (inactive) in test [5]; 96.7% in test [6] (setting [9]); 96.1% in test [6] (setting [10]). Moreover, the Her2 level in test [2] was 91.5% (inactive). Further, the differential viability (reversal) in test [6] (H69AR cells + 2 uM doxorubicin) was -0.615% (inactive). Further, the figures for the inhibition in test [7] and in test [8] were -0.92% (inactive) and -5.71% (inactive), respectively.
Regarding `CC(C)N(O)C(=O)NC(C)(C)C`, the viability is 110% in test [1]; 110% (inactive) in test [3]; 97.8% (inactive) in test [4]; 93.8% (inactive) in test [5]; 98.9% in test [6] (setting [9]); 93.8% in test [6] (setting [10]). Moreover, the Her2 level in test [2] was 99% (inactive). Moreover, in test [6] (H69AR cells + 2 uM doxorubicin), the differential viability (reversal) is -5.12% (inactive). The inhibition was -2.8% (inactive) in test [7] and 5% (inactive) in test [8].
As for `COC(=O)c1[nH]c2ccccc2c1NS(=O)(=O)c1ccc(OC)cc1OC`, the viability is 88.5% in test [1]; 88.5% (inactive) in test [3]; 96.8% (inactive) in test [4]; 84% (inactive) in test [5]; 99.4% in test [6] (setting [9]); 84% in test [6] (setting [10]). Also, the Her2 level in test [2] was 82% (inactive). Besides, the differential viability (reversal) in test [6] (H69AR cells + 2 uM doxorubicin) is -15.4% (inactive). For the same molecule, the inhibition was -5.26% (inactive) in test [7] and -3.82% (inactive) in test [8].
Regarding `Cc1cc(Cn2ccnc2)c(C)cc1Cn1ccnc1`, the viability is 82% in test [1]; 82% (inactive) in test [3]; 107% (inactive) in test [4]; 101% (inactive) in test [5]; 94.1% in test [6] (setting [9]); 101% in test [6] (setting [10]). Besides, the Her2 level in test [2] is 91.5% (inactive). In test [6] (H69AR cells + 2 uM doxorubicin), the differential viability (reversal) is 6.74% (inactive). Further, the inhibition in test [7] is -3.6% (inactive); in test [8], -0.32% (inactive).
Consider `CC(=O)NC1CC2CCCC(C1)N2CC(=O)Nc1ccccc1` (stereo not given), for which the viability is 95.5% in test [1]; 95.5% (inactive) in test [3]; 88.9% (inactive) in test [4]; 96.7% (inactive) in test [5]; 85.2% in test [6] (setting [9]); 96.7% in test [6] (setting [10]). Also, the Her2 level in test [2] is 97% (inactive). In addition, the differential viability (reversal) in test [6] (H69AR cells + 2 uM doxorubicin) was 11.4% (inactive). The inhibition in test [7] is 0.13% (inactive); in test [8], -6.98% (inactive).
`Cc1ccccc1-c1nc2ccccc2c(=O)n1C1CCS(=O)(=O)C1` (stereo not given): the viability in test [1] was 96.5%; in test [3] it was 96.5% (inactive); in test [4], 108% (inactive); in test [5], 90.3% (inactive); in test [6] (setting [9]) it was 100%; in test [6] (setting [10]), 90.3%. The Her2 level in test [2] is 91.5% (inactive). The differential viability (reversal) in test [6] (H69AR cells + 2 uM doxorubicin) is -9.98% (inactive). The inhibition was 0.26% (inactive) in test [7] and 0.97% (inactive) in test [8].
Regarding `O=C(C1CCC(CNS(=O)(=O)c2cccc3cccnc23)CC1)N1CCCC1` (stereo not given), the viability in test [1] was 98.5%; in test [3], 98.5% (inactive); in test [4], 99.9% (inactive); in test [5], 99.9% (inactive); in test [6] (setting [9]), 96.6%; in test [6] (setting [10]), 99.9%. In addition, the Her2 level in test [2] is 104% (inactive). Besides, the differential viability (reversal) in test [6] (H69AR cells + 2 uM doxorubicin) was 3.37% (inactive). Further, the figures for the inhibition in test [7] and in test [8] were -1.07% (inactive) and -6.72% (inactive), respectively.
On to `O=C1CN(C(=O)COC(=O)C23CC4CC(CC(O)(C4)C2)C3)c2ccccc2N1`, for which the viability in test [1] is 115%; in test [3] it was 115% (inactive); in test [4] it was 104% (inactive); in test [5], 96.6% (inactive); in test [6] (setting [9]), 86.1%; in test [6] (setting [10]), 96.6%. Moreover, in test [2], the Her2 level is 85.5% (inactive). Also, the differential viability (reversal) in test [6] (H69AR cells + 2 uM doxorubicin) was 10.6% (inactive). Also, the figures for the inhibition in test [7] and in test [8] were -7.97% (inactive) and 3.65% (inactive), respectively.

For the origin of these results see PubChem BioAssay.
